This is an account of results in ChEMBL document CHEMBL3351692, “Discovery and optimization of 1,3,5-trisubstituted pyrazolines as potent and highly selective allosteric inhibitors of protein kinase C-ζ” (J Med Chem, 2014).

Calls of active or inactive are those of the source. The rule behind the calls is not given here.

Data set [1] has as its target Protein kinase C theta type (Homo sapiens) (UniProt Q04759). The data set is described as follows: Inhibition of human PKCtheta at 10 uM relative to control.
Data set [2] addresses Protein kinase C gamma type (Homo sapiens) (UniProt P05129). The data set is described as follows: Inhibition of human PKCgamma at 10 uM relative to control.
Data set [3] addresses T1, Nitric oxide synthase, inducible (Mus musculus) (UniProt P29477).
T1 sequence (whole entry): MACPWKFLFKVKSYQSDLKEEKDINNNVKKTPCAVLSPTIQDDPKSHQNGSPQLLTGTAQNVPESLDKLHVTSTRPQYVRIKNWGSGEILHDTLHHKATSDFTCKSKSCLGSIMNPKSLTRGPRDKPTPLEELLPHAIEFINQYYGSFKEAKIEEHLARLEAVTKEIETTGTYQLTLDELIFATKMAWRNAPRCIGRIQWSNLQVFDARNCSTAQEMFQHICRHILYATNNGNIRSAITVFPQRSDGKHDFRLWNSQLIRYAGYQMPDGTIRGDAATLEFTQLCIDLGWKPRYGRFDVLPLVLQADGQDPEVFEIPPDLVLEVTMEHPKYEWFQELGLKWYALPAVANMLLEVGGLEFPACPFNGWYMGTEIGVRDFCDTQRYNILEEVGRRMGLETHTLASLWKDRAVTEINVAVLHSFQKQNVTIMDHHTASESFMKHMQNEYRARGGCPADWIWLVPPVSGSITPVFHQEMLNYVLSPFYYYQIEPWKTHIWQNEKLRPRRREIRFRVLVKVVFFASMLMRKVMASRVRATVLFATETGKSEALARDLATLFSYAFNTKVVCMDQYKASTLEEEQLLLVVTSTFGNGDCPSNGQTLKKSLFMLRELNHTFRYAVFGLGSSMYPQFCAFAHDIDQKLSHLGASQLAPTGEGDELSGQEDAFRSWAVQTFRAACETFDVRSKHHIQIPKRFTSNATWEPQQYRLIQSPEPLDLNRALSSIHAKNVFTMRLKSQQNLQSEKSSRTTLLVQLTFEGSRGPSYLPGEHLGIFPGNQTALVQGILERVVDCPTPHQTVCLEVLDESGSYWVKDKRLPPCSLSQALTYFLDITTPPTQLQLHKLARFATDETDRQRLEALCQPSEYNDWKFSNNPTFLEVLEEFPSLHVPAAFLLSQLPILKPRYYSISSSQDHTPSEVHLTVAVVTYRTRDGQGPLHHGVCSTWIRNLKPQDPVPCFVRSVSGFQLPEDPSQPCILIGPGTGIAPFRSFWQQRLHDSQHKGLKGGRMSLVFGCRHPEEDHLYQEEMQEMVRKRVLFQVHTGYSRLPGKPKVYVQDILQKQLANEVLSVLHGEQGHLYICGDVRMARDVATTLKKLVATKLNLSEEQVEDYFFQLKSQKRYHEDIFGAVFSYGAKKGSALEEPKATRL
The data set can be described thus: Inhibition of iNOS induction in mouse RAW264.7 cells assessed as NO production at 7.5 uM. It is filed as cell-based. The method in brief: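 RAW 264.7 cells seeded at 8 × 10⁴ per well in DMEM/10% FBS and grown 2 days. Then exposed to LPS with compound or DMSO for 20 h. Supernatant nitrite measured by Griess reaction (sulfanilamide/NED) at 550 nm minus 620 nm background, quantified against a sodium nitrite standard curve. At least four experiments in triplicate.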

Data set [4] deals with Protein kinase C eta type (Homo sapiens) (UniProt P24723). The data set can be described thus: Inhibition of human PKCeta at 10 uM relative to control.
In data set [5] the target is Protein kinase C alpha type (Homo sapiens) (UniProt P17252). The data set can be described thus: Inhibition of human PKCalpha at 10 uM relative to control.
Data set [6] has as its target cAMP-dependent protein kinase catalytic subunit alpha (Homo sapiens) (UniProt P17612). The data set can be described thus: Inhibition of human PKA at 10 uM relative to control.
In data set [7] the target is T2, Protein kinase C zeta type (Homo sapiens, UniProt Q05513).
T2 sequence (Q05513 whole entry): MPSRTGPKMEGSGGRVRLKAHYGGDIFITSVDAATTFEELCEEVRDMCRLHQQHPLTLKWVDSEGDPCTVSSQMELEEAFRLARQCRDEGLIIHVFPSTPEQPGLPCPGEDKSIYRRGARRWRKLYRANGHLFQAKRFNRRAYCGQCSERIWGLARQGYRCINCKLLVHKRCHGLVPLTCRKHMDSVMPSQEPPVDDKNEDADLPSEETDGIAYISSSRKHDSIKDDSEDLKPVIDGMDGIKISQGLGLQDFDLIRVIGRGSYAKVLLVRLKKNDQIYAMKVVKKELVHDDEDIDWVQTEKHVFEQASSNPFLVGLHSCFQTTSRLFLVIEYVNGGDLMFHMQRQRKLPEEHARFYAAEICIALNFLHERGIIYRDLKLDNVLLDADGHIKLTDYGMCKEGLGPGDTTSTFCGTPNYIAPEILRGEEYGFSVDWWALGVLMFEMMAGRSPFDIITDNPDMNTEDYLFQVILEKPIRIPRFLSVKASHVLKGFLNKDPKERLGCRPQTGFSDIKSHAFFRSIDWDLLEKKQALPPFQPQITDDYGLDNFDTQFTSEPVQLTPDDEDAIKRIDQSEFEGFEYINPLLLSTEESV
The data set is described as follows: Inhibition of human PKCzeta assessed as phosphorylation reaction after 4 mins incubation by cell-free assay.

The subject of data set [8] is RAW264.7. The data set is described as follows: Cytotoxicity against mouse RAW264.7 cells assessed as living cells at 7.5 uM by MTT assay. The format is cell-based. The following applies: raw264.7, 7.5 µM. The method in brief: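 RAW 264.7 macrophages: MTT viability assay run in parallel with each nitrite (Griess) experiment, same cell line and same compound treatment conditions.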

Data set [9] addresses Ribosomal protein S6 kinase alpha-1 (Homo sapiens) (UniProt Q15418). The data set can be described thus: Inhibition of human RSK1 at 10 uM relative to control.
Data set [10] concerns the target Serine/threonine-protein kinase Sgk1 (Homo sapiens) (UniProt O00141). The data set can be described thus: Inhibition of human SGK1 at 10 uM relative to control.
Data set [11] addresses 3-phosphoinositide-dependent protein kinase 1 (Homo sapiens) (UniProt O15530). The data set can be described thus: Inhibition of human PDK1 at 10 uM relative to control.
Data set [12] addresses Ribosomal protein S6 kinase beta-1 (Homo sapiens) (UniProt P23443). The data set is described as follows: Inhibition of human p70S6K at 10 uM relative to control.
The target of data set [13] is Ribosomal protein S6 kinase alpha-5 (Homo sapiens) (UniProt O75582). The data set is described as follows: Inhibition of human MSK1 at 10 uM relative to control.
The target in data set [14] is T3, Protein kinase C zeta type (Homo sapiens) (UniProt Q05513).
T3 sequence (whole entry): T2 sequence (Q05513 whole entry)
The data set can be described thus: Inhibition of PKCzeta (unknown origin) expressed in HEK293 cells assessed as reduction in specific activity for 6 hrs after 30 mins IGF-I stimulation by in serum free medium. It is filed as cell-based. The method in brief:
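HEK293 cells transfected at 80% confluency with GST-PKCζ wild-type or V297L mutant plasmids. Next day switched to DMEM with 0.1% FCS and compound or DMSO for 6 h, then IGF-I 50 ng/mL final for 30 min at 37 °C. Lysed; GST-PKCζ pulled down on glutathione beads and eluted. 50 ng per reaction assayed for kinase activity with myelin basic protein as substrate. Triplicate treatments, two independent experiments.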

The target of data set [15] is Protein kinase C delta type (Homo sapiens) (UniProt Q05655). The data set can be described thus: Inhibition of human PKCdelta at 10 uM relative to control.
For data set [16], the target named is Protein kinase C epsilon type (Homo sapiens) (UniProt Q02156). The data set is described as follows: Inhibition of human PKCepsilon at 10 uM relative to control.
Sequence of Protein kinase C epsilon type (Homo sapiens) (Q02156 whole entry): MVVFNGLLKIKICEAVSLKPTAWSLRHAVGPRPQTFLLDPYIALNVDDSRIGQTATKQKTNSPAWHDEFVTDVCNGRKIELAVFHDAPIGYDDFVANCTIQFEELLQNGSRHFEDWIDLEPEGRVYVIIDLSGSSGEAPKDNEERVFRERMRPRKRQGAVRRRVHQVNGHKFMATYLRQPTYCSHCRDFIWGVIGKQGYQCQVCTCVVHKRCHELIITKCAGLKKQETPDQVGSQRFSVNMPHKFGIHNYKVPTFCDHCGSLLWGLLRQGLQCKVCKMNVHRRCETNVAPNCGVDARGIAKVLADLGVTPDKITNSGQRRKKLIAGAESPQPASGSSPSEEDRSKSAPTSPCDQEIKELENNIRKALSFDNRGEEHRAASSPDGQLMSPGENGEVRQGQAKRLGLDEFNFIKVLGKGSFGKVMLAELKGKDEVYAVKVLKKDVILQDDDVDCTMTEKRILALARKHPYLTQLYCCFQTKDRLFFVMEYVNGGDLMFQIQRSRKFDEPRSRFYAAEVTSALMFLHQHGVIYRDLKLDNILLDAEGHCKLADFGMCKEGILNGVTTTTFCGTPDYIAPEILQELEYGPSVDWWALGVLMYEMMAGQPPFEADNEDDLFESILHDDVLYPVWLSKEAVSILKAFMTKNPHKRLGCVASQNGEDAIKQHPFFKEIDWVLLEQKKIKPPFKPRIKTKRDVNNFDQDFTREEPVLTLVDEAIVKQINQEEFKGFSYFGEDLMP
Data set [17] deals with T2, Protein kinase C zeta type. The data set can be described thus: Inhibition of PKCzeta in human U937 cells assessed as inhibition of TNFalpha-induced NF-kappaB activation by reporter gene assay. It is filed as cell-based, U-937.
Data set [18] has as its system U-937. The data set can be described thus: Inhibition of Thr410 phosphorylation in serum-starved human U937 cells at 5 to 10 uM by immunoblotting analysis.
In data set [19] the target is T3, Protein kinase C zeta type (Homo sapiens). The data set is described as follows: Inhibition of PKCzeta in serum-starved human U937 cells assessed as inhibition of TNFalpha-stimulated activation loop phosphorylation at 2.5 to 5 uM by immunoblotting analysis. It is filed as cell-based. The settings on record: U-937. The method in brief:
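U937 cells in RPMI/10% FBS, serum-starved 24 h, treated with compound or DMSO for 1 h, then TNFα 50 ng/mL for 30 min. Whole-cell lysates separated by SDS–PAGE (10% gel) and immunoblotted for phospho-PKCζ/λ (Thr410/403), with β-actin as loading control. Near-infrared detection. Two separate experiments.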

Data set [20] addresses Protein kinase C beta type (Homo sapiens) (UniProt P05771). The data set is described as follows: Inhibition of human PKCbeta1 at 10 uM relative to control.

Sequence of Protein kinase C theta type (Homo sapiens) (Q04759 whole entry, looked up): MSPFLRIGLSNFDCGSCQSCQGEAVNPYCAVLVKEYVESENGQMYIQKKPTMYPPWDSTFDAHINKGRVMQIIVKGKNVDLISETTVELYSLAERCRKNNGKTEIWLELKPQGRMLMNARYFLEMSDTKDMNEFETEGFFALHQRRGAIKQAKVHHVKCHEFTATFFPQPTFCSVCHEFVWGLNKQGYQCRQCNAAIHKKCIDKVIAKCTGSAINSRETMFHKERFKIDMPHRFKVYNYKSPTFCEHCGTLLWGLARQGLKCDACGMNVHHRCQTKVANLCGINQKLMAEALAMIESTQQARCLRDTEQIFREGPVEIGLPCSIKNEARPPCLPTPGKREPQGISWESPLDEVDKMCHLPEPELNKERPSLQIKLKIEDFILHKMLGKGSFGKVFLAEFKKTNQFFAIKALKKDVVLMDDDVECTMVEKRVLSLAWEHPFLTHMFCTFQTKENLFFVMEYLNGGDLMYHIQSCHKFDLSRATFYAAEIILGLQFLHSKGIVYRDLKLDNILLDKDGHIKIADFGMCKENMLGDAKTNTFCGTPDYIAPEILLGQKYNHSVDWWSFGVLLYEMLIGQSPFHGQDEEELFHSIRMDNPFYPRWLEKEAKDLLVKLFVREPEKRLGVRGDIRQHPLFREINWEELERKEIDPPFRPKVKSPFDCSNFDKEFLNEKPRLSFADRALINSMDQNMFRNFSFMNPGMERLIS
Sequence of Ribosomal protein S6 kinase alpha-1 (Homo sapiens) (Q15418 whole entry): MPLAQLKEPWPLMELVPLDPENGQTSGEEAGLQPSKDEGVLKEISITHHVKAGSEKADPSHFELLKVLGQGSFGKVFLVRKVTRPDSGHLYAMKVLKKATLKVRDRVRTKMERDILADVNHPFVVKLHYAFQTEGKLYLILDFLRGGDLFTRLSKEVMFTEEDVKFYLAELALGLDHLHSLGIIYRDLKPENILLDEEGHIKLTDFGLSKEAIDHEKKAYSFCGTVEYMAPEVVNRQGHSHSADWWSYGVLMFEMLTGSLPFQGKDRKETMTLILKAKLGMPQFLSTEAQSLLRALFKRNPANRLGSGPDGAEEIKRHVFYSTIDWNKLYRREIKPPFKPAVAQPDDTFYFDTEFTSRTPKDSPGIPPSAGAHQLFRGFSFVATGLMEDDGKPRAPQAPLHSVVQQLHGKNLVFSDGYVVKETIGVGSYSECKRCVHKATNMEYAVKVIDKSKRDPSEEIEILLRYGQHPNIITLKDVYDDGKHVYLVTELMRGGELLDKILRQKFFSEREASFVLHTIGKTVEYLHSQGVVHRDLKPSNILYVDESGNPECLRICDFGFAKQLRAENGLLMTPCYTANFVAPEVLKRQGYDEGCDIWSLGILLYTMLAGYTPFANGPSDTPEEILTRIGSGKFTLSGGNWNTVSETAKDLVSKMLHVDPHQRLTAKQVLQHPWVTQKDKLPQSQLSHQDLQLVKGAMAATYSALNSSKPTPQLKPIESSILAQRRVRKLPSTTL
Sequence of 3-phosphoinositide-dependent protein kinase 1 (Homo sapiens) (O15530 whole entry, looked up): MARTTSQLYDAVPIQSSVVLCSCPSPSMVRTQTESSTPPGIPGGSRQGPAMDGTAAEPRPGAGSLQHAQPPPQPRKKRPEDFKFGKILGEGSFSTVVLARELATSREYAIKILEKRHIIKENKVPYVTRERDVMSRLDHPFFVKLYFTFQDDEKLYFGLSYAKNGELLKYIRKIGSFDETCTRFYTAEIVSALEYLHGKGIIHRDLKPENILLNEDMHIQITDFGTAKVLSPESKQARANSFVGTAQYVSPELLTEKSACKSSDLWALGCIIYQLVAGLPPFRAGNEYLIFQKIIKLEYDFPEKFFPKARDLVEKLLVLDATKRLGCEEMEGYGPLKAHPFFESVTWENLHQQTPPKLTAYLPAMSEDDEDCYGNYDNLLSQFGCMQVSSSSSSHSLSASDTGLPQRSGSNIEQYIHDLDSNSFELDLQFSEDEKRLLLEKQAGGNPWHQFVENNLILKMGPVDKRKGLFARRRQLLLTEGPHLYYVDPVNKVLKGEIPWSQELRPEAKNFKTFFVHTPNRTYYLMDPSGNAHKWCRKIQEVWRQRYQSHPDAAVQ
Sequence of Serine/threonine-protein kinase Sgk1 (Homo sapiens) (O00141 whole entry): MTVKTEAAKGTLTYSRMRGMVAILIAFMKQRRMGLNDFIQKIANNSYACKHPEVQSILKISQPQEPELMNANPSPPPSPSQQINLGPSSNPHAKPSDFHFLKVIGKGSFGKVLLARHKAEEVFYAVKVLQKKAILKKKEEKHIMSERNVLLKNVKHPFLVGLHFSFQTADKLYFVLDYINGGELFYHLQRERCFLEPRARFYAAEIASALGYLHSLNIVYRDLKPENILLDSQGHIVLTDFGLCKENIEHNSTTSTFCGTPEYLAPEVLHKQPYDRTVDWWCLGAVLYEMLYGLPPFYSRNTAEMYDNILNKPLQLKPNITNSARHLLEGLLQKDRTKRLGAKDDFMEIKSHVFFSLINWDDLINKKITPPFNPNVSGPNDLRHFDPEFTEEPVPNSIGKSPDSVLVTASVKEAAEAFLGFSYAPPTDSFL
Sequence of Ribosomal protein S6 kinase beta-1 (Homo sapiens) (P23443 whole entry, looked up): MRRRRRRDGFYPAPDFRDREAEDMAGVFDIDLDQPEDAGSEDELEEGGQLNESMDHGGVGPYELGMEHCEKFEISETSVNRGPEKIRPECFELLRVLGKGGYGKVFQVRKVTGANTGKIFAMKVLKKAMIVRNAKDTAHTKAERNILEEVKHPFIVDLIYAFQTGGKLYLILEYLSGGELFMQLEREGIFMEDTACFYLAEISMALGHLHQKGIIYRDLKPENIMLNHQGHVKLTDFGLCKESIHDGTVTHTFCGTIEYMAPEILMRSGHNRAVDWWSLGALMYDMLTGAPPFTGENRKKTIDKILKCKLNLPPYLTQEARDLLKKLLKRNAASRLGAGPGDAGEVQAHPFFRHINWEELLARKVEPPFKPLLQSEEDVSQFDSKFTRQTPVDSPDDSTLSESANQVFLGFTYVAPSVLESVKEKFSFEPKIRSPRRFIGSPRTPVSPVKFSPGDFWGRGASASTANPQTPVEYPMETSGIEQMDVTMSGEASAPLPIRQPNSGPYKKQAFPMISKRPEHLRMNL

For `CC(C)(C)C1=NN(c2cccc(Cl)c2)C(c2ccc(F)c(O)c2)C1` (stereo not given), the inhibition result in [1], in data set [4], in data set [6], in data set [12], in data set [13] and in [15] was “inactive” throughout. Besides, the inhibition entry in data set [16] and in data set [20] was “inactive” each time. Also, the inhibition in data set [2] was 6%; in data set [3], 74%; in [5] it was 4%; in data set [9], 3%; in data set [10], 18%; in [11] it was 8%. Further, the inhibition entry in [14] is “Dose-dependent effect”. Moreover, the IC50 amounted to 300 nM in data set [7] and 2500 nM in data set [17]. In [8], the Activity entry was “Non-toxic”. The inhibition result in [18] and in data set [19] was “Active” throughout.
